ChEMBL document CHEMBL4339200, “Structure-based Discovery of Phenyl (3-Phenylpyrrolidin-3-yl)sulfones as Selective, Orally Active RORγt Inverse Agonists” (ACS Med Chem Lett, 2019)
Calls of active or inactive are those of the source. No cut-off for these calls is given here.

Assays:
[1] = target: Cytochrome P450 2D6 (Homo sapiens, UniProt P10635); test: Inhibition of CYP2D6 (unknown origin); assay type: ADME
[2] = target: T1, Nuclear receptor subfamily 1 group I member 2 (Homo sapiens, UniProt O75469); test: Transactivation of PXR in human HepG2 cells; assay type: ADME, cell-based
T1 sequence (O75469 whole entry): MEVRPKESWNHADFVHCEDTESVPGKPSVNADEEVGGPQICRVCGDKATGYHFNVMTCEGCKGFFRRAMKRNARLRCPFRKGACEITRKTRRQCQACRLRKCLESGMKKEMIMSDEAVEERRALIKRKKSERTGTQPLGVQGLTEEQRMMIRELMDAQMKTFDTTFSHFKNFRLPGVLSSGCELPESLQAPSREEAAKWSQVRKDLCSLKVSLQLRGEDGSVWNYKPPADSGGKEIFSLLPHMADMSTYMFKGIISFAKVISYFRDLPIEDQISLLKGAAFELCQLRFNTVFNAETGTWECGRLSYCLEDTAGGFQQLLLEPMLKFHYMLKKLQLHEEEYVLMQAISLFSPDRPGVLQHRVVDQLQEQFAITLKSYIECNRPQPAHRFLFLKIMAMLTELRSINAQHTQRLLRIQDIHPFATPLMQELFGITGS

[3] = AUC in Balb/c mouse at 2 mg/kg, iv; assay type: ADME, organism-based; conditions: in vivo
In short: (§1)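 Balb/c mice given a single intravenous dose of 2 mg/kg or an oral dose of 10 mg/kg. Plasma exposure was followed to derive Cmax, Tmax, AUC, t1/2, clearance, Vss and oral bioavailability (F).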

[4] = Oral bioavailability in Balb/c mouse at 10 mg/kg; assay type: ADME, organism-based; conditions: in vivo; in short: as §1
[5] = tested on: Mus musculus; test: Inhibition of IL2/IL23-induced IL17F production in C57BL/6 mouse at 15 mg/kg, po bid treated 30 mins prior to 24 hrs IL2 challenge followed by IL2/IL23 addition at 0,7 and 23 hrs measured after 7 hrs post last IL2/IL23 challenge relative to control; assay type: functional; conditions: C57BL/6, po
In short: (§2)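 Naive mice were challenged three times with IL-2 plus IL-23 (first at 0 and 7 h) and dosed orally bid at 5, 15 or 50 mg/kg. Serum cytokines were measured 7 h after the final IL-2/IL-23 administration. An anti-IL-23 antibody served as positive control.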

[6] = tested on: Mus musculus; test: Inhibition of IL2/IL23-induced IL17F production in C57BL/6 mouse at 50 mg/kg, po bid treated 30 mins prior to 24 hrs IL2 challenge followed by IL2/IL23 addition at 0,7 and 23 hrs measured after 7 hrs post last IL2/IL23 challenge relative to control; assay type: functional; conditions: C57BL/6, po; in short: as §2
[7] = target: T2, Nuclear receptor ROR-beta (Homo sapiens) (UniProt Q92753); test: Agonist activity at GAL4-fused RORbeta LBD (200 to 559 residues) (unknown origin) expressed in human Jurkat cells measured after 18 hrs by native IL17 promoter driven steady-glo luciferase assay; assay type: cell-based
T2 sequence (whole entry): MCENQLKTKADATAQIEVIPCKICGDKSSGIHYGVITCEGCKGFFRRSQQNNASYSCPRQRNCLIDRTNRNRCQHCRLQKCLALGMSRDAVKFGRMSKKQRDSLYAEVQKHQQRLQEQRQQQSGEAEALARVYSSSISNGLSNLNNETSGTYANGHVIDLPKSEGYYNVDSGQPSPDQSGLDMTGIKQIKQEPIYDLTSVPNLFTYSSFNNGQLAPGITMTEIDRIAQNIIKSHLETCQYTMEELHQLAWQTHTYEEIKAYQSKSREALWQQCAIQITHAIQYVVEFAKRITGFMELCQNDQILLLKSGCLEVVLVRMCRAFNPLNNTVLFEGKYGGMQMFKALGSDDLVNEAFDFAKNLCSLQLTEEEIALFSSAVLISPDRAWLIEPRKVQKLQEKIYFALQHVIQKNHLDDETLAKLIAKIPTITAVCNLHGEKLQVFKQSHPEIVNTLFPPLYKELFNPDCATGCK

[8] = Tmax in Balb/c mouse at 10 mg/kg, po; assay type: ADME, organism-based; conditions: in vivo; in short: as §1
[9] = Inhibition of CYP1B2 (unknown origin); assay type: ADME, Homo sapiens
[10] = target: Cytochrome P450 2C19 (Homo sapiens, UniProt P33261); test: Inhibition of CYP2C19 (unknown origin); assay type: ADME
Chain of Cytochrome P450 2C19 (P33261 whole entry): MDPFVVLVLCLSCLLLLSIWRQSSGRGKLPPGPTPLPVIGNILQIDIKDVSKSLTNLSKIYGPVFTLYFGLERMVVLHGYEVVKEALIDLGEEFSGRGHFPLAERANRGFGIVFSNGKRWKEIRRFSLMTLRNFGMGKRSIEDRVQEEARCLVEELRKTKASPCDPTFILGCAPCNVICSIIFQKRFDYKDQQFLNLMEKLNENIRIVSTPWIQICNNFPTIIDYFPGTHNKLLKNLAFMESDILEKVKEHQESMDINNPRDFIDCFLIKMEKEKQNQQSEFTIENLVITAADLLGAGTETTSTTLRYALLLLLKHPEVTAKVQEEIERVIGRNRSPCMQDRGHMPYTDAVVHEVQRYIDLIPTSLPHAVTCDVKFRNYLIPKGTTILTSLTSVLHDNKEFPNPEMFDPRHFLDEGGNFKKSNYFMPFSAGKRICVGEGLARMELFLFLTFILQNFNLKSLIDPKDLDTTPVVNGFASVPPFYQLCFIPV

[11] = Protein binding in human plasma assessed as unbound fraction; assay type: ADME, cell-free
[12] = tested on: Mus musculus; test: Inhibition of IL2/IL23-induced IL17A production in po bid dosed C57BL/6 mouse treated 30 mins prior to 24 hrs IL2 challenge followed by IL2/IL23 addition at 0,7 and 23 hrs measured after 7 hrs post last IL2/IL23 challenge; assay type: functional, organism-based; in short: as §2
[13] = target: T2, Nuclear receptor ROR-beta (Homo sapiens); test: Inverse agonist activity at GAL4-fused RORbeta LBD (200 to 559 residues) (unknown origin) expressed in human Jurkat cells measured after 18 hrs by native IL17 promoter driven steady-glo luciferase assay; assay type: cell-based
[14] = tested on: Mus musculus; test: Inhibition of IL2/IL23-induced IL6 production in po bid dosed C57BL/6 mouse treated 30 mins prior to 24 hrs IL2 challenge followed by IL2/IL23 addition at 0,7 and 23 hrs measured after 7 hrs post last IL2/IL23 challenge; assay type: functional, organism-based; in short: as §2
[15] = Half life in mouse liver microsomes; assay type: ADME, Microsome
[16] = target: T3, Cytochrome P450 2C8 (Homo sapiens, UniProt P10632); test: Inhibition of CYP2C8 (unknown origin); assay type: ADME
T3 sequence (P10632 whole entry): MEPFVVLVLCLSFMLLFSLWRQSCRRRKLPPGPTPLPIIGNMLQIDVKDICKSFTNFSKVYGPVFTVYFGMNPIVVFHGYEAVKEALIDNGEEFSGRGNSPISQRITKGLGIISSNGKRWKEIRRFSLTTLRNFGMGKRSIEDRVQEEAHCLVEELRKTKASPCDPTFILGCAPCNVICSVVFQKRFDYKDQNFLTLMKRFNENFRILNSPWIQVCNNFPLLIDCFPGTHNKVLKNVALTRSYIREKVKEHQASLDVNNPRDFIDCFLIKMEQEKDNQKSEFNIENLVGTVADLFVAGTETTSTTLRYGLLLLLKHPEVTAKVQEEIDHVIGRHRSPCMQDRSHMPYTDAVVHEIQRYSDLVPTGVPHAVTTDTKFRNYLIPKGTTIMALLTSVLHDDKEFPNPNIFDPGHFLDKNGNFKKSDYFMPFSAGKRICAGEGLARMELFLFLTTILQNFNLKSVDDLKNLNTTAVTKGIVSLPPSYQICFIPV

Chain of Cytochrome P450 2D6 (P10635 whole entry): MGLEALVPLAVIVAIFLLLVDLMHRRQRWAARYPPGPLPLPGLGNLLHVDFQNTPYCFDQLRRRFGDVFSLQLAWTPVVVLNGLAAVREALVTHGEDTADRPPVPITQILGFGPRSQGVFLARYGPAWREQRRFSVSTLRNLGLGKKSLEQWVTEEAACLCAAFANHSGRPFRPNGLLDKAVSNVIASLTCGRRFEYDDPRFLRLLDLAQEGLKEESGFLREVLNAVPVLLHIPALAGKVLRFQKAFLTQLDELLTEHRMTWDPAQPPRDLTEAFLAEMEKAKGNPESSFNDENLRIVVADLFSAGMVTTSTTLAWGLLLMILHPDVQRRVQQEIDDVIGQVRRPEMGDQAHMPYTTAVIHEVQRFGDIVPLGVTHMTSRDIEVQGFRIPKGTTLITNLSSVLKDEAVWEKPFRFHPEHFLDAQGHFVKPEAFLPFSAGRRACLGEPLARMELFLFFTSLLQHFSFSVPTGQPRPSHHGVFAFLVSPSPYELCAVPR

IC50 [1]: > 20 µM
EC50 [2]: > 50 µM
AUC [3]: 7.4 µM·h
bioavailability [4]: 99%
Activity [7]: inactive
Tmax [8]: 2 h
IC50 [9]: > 20 µM
IC50 [10]: > 20 µM
fraction unbound [11]: 0.037
Activity [13]: inactive
half-life [15]: > 2 h
IC50 [16]: 0.68 µM
SMILES: O=C(O)[C@H]1CC[C@H](C(=O)N2CC[C@](c3ccc(C(F)(C(F)(F)F)C(F)(F)F)cc3)(S(=O)(=O)c3ccc(F)cc3)C2)CC1
inhibition in vivo at 15 mg/kg [5]: 77%
inhibition in vivo at 50 mg/kg [6]: 98%
inhibition [12]: Dose-dependent effect
inhibition [14]: Dose-dependent effect
